Key:
[1] = Cytotoxicity against human HepG2 cells assessed as cell viability at 100 uM after 48 hrs by MTT assay; format: cell-based; details: read-out: Activity
Summary of the method: (§1)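 J774 A.1 cells were grown in DMEM and HepG2 in MEM, each with 10% FBS, penicillin, streptomycin and 2 mM L-glutamine, at 37 °C in 5% CO2. Seeded at 1-5·10^4 cells/well with half-log diluted compounds, 1% DMSO final, for 48 h. MTT was added to 0.5 mg/mL final for 3-4 h, solubilized in 50% DMSO/50% EtOH, and read at 570 nm. Background came from Triton X-100 lysed wells, and viability was taken relative to untreated controls.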

[2] = Cytotoxicity against mouse J774A1 cells assessed as cell viability at 100 uM after 48 hrs by MTT assay; format: functional; details: J774.A1, 48 h, read-out: Activity; summary of the method: as §1
[3] = test system: Hydroxyapatite; assay: Binding affinity to bone mineral hydroxyapatite assessed as adsorbed level at 100 uM after 2 hrs by UV-spectrophotometric analysis
Summary of the method: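 Duplicate 5 ml aliquots of 100 μM bisphosphonic acid in 50 mM Tris-HCl pH 7.5, stirred with 4 mg hydroxyapatite at 37 °C for 2 h. After centrifugation (10 min, 8000 rpm) and 0.22 μm filtration, supernatant absorbance was quantified against calibration lines.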

[4] = biological target: Matrix metalloproteinase-14 (Homo sapiens, UniProt P50281); assay: Inhibition of MMP14 catalytic domain (unknown origin) using Mca-Pro-Leu-Gly-Leu-Dpa-Ala-Arg-NH2 as substrate incubated for 30 mins prior to substrate addition measured after 2 to 4 hrs by fluorometric assay
Summary of the method: (§2)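 Catalytic domains of MMP-8, MMP-9 or MMP-14 were preincubated 30 min at 25 °C with inhibitor (six concentrations, 0.1 nM–100 μM) in 50 mM Tris-HCl pH 7.5, 200 mM NaCl, 1 mM CaCl2, 1 μM ZnCl2, 0.05% Brij-35, 1% DMSO. Substrate was added to 2.5 μM final for 2–4 h at 37 °C, then acetic acid stop. Fluorescence read at 340/405 nm, in triplicate; IC50 fitted from percent inhibition.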

[5] = biological target: Matrix metalloproteinase-9 (Homo sapiens, UniProt P14780); assay: Inhibition of MMP9 catalytic domain (unknown origin) using Mca-Pro-Leu-Gly-Leu-Dpa-Ala-Arg-NH2 as substrate incubated for 30 mins prior to substrate addition measured after 2 to 4 hrs by fluorometric assay; summary of the method: as §2
[6] = biological target: Neutrophil collagenase (Homo sapiens, UniProt P22894); assay: Inhibition of MMP8 catalytic domain (unknown origin) using Mca-Pro-Leu-Gly-Leu-Dpa-Ala-Arg-NH2 as substrate incubated for 30 mins prior to substrate addition measured after 2 to 4 hrs by fluorometric assay; summary of the method: as §2
[7] = biological target: 72 kDa type IV collagenase (Homo sapiens, UniProt P08253); assay: Inhibition of APMA-activated recombinant human MMP2 using Mca-Pro-Leu-Gly-Leu-Dpa-Ala-Arg-NH2 as substrate incubated for 30 mins prior to substrate addition measured after 2 to 4 hrs by fluorometric assay
Summary of the method: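 Human pro-MMP-2 was activated with 2 mM APMA for 1 h at 37 °C. Enzyme and inhibitor (six concentrations, 0.1 nM–100 μM) were preincubated 30 min at 25 °C in Tris-HCl pH 7.5 buffer with NaCl, CaCl2, ZnCl2, Brij-35 and 1% DMSO. Substrate was added to 2.5 μM final, run 2–4 h at 37 °C, and stopped with 3% acetic acid. Fluorescence read at ex 340/em 405 nm, in triplicate; IC50 from percent inhibition versus no-inhibitor controls.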

72 kDa type IV collagenase, sequence (P08253 whole entry): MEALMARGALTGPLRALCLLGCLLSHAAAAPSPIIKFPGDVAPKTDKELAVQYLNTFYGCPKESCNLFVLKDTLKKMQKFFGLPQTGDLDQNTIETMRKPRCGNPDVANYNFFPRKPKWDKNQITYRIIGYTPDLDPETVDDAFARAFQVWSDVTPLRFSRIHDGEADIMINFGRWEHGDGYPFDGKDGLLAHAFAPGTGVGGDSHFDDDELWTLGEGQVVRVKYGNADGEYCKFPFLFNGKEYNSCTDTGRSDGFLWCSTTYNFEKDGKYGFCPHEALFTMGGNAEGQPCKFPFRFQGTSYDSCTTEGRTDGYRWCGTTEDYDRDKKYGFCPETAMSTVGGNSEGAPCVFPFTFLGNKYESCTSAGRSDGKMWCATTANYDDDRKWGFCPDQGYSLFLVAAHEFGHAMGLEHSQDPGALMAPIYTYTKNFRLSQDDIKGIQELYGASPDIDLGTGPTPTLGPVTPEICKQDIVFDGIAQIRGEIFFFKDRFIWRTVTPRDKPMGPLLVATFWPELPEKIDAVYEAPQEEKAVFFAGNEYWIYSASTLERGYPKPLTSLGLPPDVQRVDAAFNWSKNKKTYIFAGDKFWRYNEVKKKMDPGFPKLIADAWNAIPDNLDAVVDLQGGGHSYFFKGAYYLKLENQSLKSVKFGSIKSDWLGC
Matrix metalloproteinase-9, sequence (P14780 whole entry, the tested form may be a part): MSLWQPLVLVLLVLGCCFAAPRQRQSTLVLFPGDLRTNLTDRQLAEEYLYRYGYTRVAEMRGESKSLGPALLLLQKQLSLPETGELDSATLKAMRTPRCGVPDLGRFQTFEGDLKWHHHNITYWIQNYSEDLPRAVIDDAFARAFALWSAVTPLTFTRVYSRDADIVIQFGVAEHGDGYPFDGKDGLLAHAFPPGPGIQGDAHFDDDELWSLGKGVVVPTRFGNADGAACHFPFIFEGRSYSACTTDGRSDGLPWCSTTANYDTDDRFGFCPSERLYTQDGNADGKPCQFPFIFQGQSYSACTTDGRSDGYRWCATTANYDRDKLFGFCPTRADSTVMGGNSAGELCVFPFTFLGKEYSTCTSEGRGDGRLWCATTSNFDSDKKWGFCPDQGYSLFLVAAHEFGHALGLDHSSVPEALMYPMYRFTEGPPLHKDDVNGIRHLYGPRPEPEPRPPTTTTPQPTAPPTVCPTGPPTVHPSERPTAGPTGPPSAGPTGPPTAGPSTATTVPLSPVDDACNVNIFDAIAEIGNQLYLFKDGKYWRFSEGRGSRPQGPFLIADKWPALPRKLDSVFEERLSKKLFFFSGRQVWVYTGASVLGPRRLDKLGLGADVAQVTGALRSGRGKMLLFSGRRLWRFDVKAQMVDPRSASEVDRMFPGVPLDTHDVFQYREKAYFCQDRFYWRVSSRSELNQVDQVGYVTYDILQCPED
Neutrophil collagenase, sequence (P22894 whole entry, the tested form may be a part): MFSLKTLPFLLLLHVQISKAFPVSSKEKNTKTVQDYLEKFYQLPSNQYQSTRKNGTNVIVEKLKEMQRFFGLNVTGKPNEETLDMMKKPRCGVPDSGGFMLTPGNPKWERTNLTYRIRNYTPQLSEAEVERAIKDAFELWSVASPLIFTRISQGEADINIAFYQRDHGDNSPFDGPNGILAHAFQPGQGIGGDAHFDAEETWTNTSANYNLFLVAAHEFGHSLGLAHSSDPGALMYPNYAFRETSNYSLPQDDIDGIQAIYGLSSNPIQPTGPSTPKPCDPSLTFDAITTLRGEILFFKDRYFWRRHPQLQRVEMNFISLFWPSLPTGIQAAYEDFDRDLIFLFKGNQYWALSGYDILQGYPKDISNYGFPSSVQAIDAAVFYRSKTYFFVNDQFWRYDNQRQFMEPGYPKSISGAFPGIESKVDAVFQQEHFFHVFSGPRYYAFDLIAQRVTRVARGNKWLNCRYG

| Structure (SMILES) | viability at 48 h, 100 µM [1] [%] | viability at 100 µM [2] [%] | Activity [3] [%] | IC50 [4] [µM] | IC50 [5] [µM] | IC50 [6] [µM] | IC50 [7] [µM] |
| --- | --- | --- | --- | --- | --- | --- | --- |
| O=P(O)(O)C(Nc1ccc(Br)cc1)P(=O)(O)O | 94 | 81 | 49 | 3.9 | 30 | 2.4 | 6 |
| O=[N+]([O-])c1ccc(NC(P(=O)(O)O)P(=O)(O)O)cc1 | 84 | 76 | 76 | 26 | 20 | 15 | 20 |
| O=P(O)(O)C(Nc1ccc(Oc2ccc(Cl)cc2)cc1)P(=O)(O)O | 87 | 73 | 52.1 | 76 | 55 | 39.9 | 2.1 |
| O=[N+]([O-])c1cccc(NC(P(=O)(O)O)P(=O)(O)O)c1 [(3-NITROPHENYLAMINO)METHYLENEDIPHOSPHONIC ACID] | 83 | 54 | 57.8 | > 100 | > 100 | > 100 | 15.5 |
| O=P(O)(O)C(Nc1ccc(-c2ccccc2)cc1)P(=O)(O)O | 88 | 36 | 60 | 33.5 | > 100 | 30 | > 100 |
| O=[N+]([O-])c1cc(NC(P(=O)(O)O)P(=O)(O)O)ccc1F | 69 | 69 | 66.2 | > 100 | > 100 | > 100 | 25 |
| Cc1ccc(NC(P(=O)(O)O)P(=O)(O)O)cc1 [(P-TOLYLAMINO)METHYLENEDIPHOSPHONIC ACID] | 104 | 83 | 23.9 | > 100 | > 100 | 36 | > 100 |
| O=P(O)(O)C(Nc1cccc(-c2ccccc2)c1)P(=O)(O)O | 102 | 49 | 66.4 | 40 | > 100 | 52 | > 100 |
| O=P(O)(O)C(Nc1ccccc1)P(=O)(O)O [(PHENYLAMINO)METHYLENEDIPHOSPHONIC ACID] | 96 | 68 | 58 | > 100 | > 100 | > 100 | > 100 |
| O=P(O)(O)C(Nc1ccc(Oc2ccc(Br)cc2)cc1)P(=O)(O)O | 90 | 15.3 | 60.7 | 49.5 | 87 | 43 | 2.8 |
| O=P(O)(O)C(Nc1ccc(Oc2ccccc2)cc1)P(=O)(O)O | 105 | 44 | 66.2 | 43 | > 100 | 44 | 2.8 |
| O=P(O)(O)C(Nc1ccc(F)cc1)P(=O)(O)O | 94 | 80.4 | 61.2 | > 100 | > 100 | > 100 | 28.2 |
| O=P(O)(O)C(Nc1cccc2ccccc12)P(=O)(O)O | 98 | 33 | 51.6 | 69 | 6 | 61 | 6.4 |
| N#Cc1ccc(NC(P(=O)(O)O)P(=O)(O)O)cc1 | 77 | 86 | 76 | > 100 | > 100 | > 100 | 36 |
| O=P(O)(O)C(Nc1ccc(Cl)cc1)P(=O)(O)O [(4-CHLOROPHENYLAMINO)METHYLENEDIPHOSPHONIC ACID] | 97 | 86 | 64.2 | > 100 | > 100 | > 100 | > 100 |
| O=P(O)(O)C(Nc1ccc(Cl)cc1Cl)P(=O)(O)O [2,4-DICHLOROPHENYLAMINOMETHYLENEBISPHOSPHONIC ACID] | 73 | 59 | 56.8 | > 100 | > 100 | > 100 | > 100 |
| O=P(O)(O)C(O)(Cn1ccnc1)P(=O)(O)O [ZOLEDRONIC ACID] | – | – | – | 12.6 | 52 | 17.6 | 7 |
| O=P(O)(O)C(Nc1cccc(C(F)(F)F)c1)P(=O)(O)O | 83 | 62 | 50.3 | > 100 | > 100 | > 100 | 20.8 |
| O=P(O)(O)C(Nc1ccc(C(F)(F)F)cc1)P(=O)(O)O | 100 | 53 | 42.5 | > 100 | > 100 | > 100 | 15 |
| O=P(O)(O)C(Nc1cccc(Br)c1)P(=O)(O)O | 67 | 72 | 70.1 | > 100 | > 100 | > 100 | 37.4 |
| O=P(O)(O)C(Nc1ccc(Cl)c(Cl)c1)P(=O)(O)O [3,4-DICHLOROPHENYLAMINOMETHYLENEBISPHOSPHONIC ACID] | 98 | 81 | 53.5 | 20 | > 100 | 25.5 | > 100 |
| O=P(O)(O)C(Nc1ccc(O)cc1)P(=O)(O)O | 101 | 19.5 | 88 | > 100 | > 100 | > 100 | 6.6 |
| O=P(O)(O)C(Sc1ccc(Cl)cc1)P(=O)(O)O [TILUDRONIC ACID] | 61 | 14 | 51.5 | 30.5 | > 100 | 32 | 7.2 |
| O=P(O)(O)C(Nc1cccc(F)c1)P(=O)(O)O | 70 | 84 | 63.6 | > 100 | > 100 | > 100 | 42 |
